What was measured:
Assay type in all cases: functional, organism-based
Mus musculus [1] = species on record: Mus musculus; assay: Radioactivity uptake in the pancreas was expressed as a percentage of the injected radioactive dose per gram of tissue (% ID/g) in B16/F1 Murine Melanoma-Bearing C57 Mice at 0.5 h
In short: (§1)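 C57 BL/6 female mice (7–8 weeks) carried B16/F1 tumours from 1×10^6 cells given s.c. in the right flank; tumours were ~500 mg at 9–10 days. Each mouse received […] of HPLC-purified, neutralized 111In-DOTA peptide via the tail vein. Mice were killed at 0.5, 2, 4 or 24 h pi. Tissues were weighed and γ-counted, expressed as % ID/g; ratios were tumor/tissue % ID/g.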

Mus musculus [2] = species on record: Mus musculus; assay: Radioactivity uptake in the spleen was expressed as a percentage of the injected radioactive dose per gram of tissue (% ID/g) in B16/F1 Murine Melanoma-Bearing C57 Mice at 0.5 h; in short: as §1
Mus musculus [3] = species on record: Mus musculus; assay: Radioactivity uptake in the spleen was expressed as a percentage of the injected radioactive dose per gram of tissue (% ID/g) in B16/F1 Murine Melanoma-Bearing C57 Mice at 4 h; in short: as §1
Mus musculus [4] = species on record: Mus musculus; assay: Radioactivity uptake in the tumor was expressed as a percentage of the injected radioactive dose per gram of tissue (% ID/g) in B16/F1 Murine Melanoma-Bearing C57 Mice at 0.5 h; in short: as §1
Mus musculus [5] = species on record: Mus musculus; assay: Radioactivity uptake in the blood was expressed as a percentage of the injected radioactive dose per gram of tissue (% ID/g) in B16/F1 Murine Melanoma-Bearing C57 Mice at 0.5 h; in short: as §1
Mus musculus [6] = species on record: Mus musculus; assay: Radioactivity uptake in the blood was expressed as a percentage of the injected radioactive dose per gram of tissue (% ID/g) in B16/F1 Murine Melanoma-Bearing C57 Mice at 2 h; in short: as §1
Mus musculus [7] = species on record: Mus musculus; assay: Radioactivity uptake in the blood was expressed as a percentage of the injected radioactive dose per gram of tissue (% ID/g) in B16/F1 Murine Melanoma-Bearing C57 Mice at 24 h; in short: as §1
Mus musculus [8] = species on record: Mus musculus; assay: Radioactivity uptake in the blood was expressed as a percentage of the injected radioactive dose per gram of tissue (% ID/g) in B16/F1 Murine Melanoma-Bearing C57 Mice at 4 h; in short: as §1
Mus musculus [9] = species on record: Mus musculus; assay: Radioactivity uptake in the heart was expressed as a percentage of the injected radioactive dose per gram of tissue (% ID/g) in B16/F1 Murine Melanoma-Bearing C57 Mice at 4 h; in short: as §1
Mus musculus [10] = species on record: Mus musculus; assay: Radioactivity uptake in the liver was expressed as a percentage of the injected radioactive dose per gram of tissue (% ID/g) in B16/F1 Murine Melanoma-Bearing C57 Mice at 2 h; in short: as §1
Mus musculus [11] = species on record: Mus musculus; assay: Radioactivity uptake in the liver was expressed as a percentage of the injected radioactive dose per gram of tissue (% ID/g) in B16/F1 Murine Melanoma-Bearing C57 Mice at 24 h; in short: as §1
Mus musculus [12] = species on record: Mus musculus; assay: Radioactivity uptake in the lungs was expressed as a percentage of the injected radioactive dose per gram of tissue (% ID/g) in B16/F1 Murine Melanoma-Bearing C57 Mice at 0.5 h; details: Lung; in short: as §1
Mus musculus [13] = species on record: Mus musculus; assay: Radioactivity uptake in the muscle was expressed as a percentage of the injected radioactive dose per gram of tissue (% ID/g) in B16/F1 Murine Melanoma-Bearing C57 Mice at 0.5 h; in short: as §1
Mus musculus [14] = species on record: Mus musculus; assay: Uptake Ratio of Tumor/blood (each in % ID/g) in B16/F1 Murine Melanoma-Bearing C57 Mice at 2 h; in short: as §1
Mus musculus [15] = species on record: Mus musculus; assay: Uptake Ratio of Tumor/blood (each in % ID/g) in B16/F1 Murine Melanoma-Bearing C57 Mice at 24 h; in short: as §1
Mus musculus [16] = species on record: Mus musculus; assay: Uptake Ratio of Tumor/kidneys (each in % ID/g) in B16/F1 Murine Melanoma-Bearing C57 Mice at 2 h; details: Kidney; in short: as §1
Mus musculus [17] = species on record: Mus musculus; assay: Uptake Ratio of Tumor/liver (each in % ID/g) in B16/F1 Murine Melanoma-Bearing C57 Mice at 24 h; in short: as §1
Mus musculus [18] = species on record: Mus musculus; assay: Uptake Ratio of Tumor/liver (each in % ID/g) in B16/F1 Murine Melanoma-Bearing C57 Mice at 4 h; in short: as §1
Mus musculus [19] = species on record: Mus musculus; assay: Uptake Ratio of Tumor/lungs (each in % ID/g) in B16/F1 Murine Melanoma-Bearing C57 Mice at 4 h
In short: (§2)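 Female C57 BL/6 mice, 7–8 weeks old, carried subcutaneous right-flank B16/F1 tumors from 1×10^6 cells and were used 9–10 days later at ~500 mg tumor weight. Each received […] of HPLC-purified, pH-neutralized ¹¹¹In-DOTA peptide by tail vein. Tumor and organs were excised at the stated time, weighed and γ-counted. Each tissue was taken as % ID/g, and tumor/normal-tissue ratios were formed from these values.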

Mus musculus [20] = species on record: Mus musculus; assay: Uptake Ratio of Tumor/muscle (each in % ID/g) in B16/F1 Murine Melanoma-Bearing C57 Mice at 2 h; details: Muscle tissue; in short: as §2
Mus musculus [21] = species on record: Mus musculus; assay: Uptake Ratio of Tumor/muscle (each in % ID/g) in B16/F1 Murine Melanoma-Bearing C57 Mice at 24 h; details: Muscle tissue; in short: as §2
Mus musculus [22] = species on record: Mus musculus; assay: Uptake Ratio of Tumor/kidneys (each in % ID/g) in B16/F1 Murine Melanoma-Bearing C57 Mice at 24 h; details: Kidney; in short: as §1
Mus musculus [23] = species on record: Mus musculus; assay: Uptake Ratio of Tumor/liver (each in % ID/g) in B16/F1 Murine Melanoma-Bearing C57 Mice at 0.5 h; in short: as §1
Mus musculus [24] = species on record: Mus musculus; assay: Uptake of [111In]-labeled compound in blood at 2 hr pi in the absence of […]
In short: (§3)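 C57 BL/6 female mice, 7–8 weeks old, inoculated s.c. in right flank with 1×10^6 B16/F1 melanoma cells. Used 9–10 days later at tumor weight ~500 mg. […] HPLC-purified 111In-DOTA peptide (neutral pH) given via tail vein, with or without […]. Killed 2 h pi. Tissues weighed and gamma-counted. Uptake expressed as % ID/g.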

Mus musculus [25] = species on record: Mus musculus; assay: Uptake of [111In]-labeled compound in blood at 2 hr pi in the presence of […]; in short: as §3
Mus musculus [26] = species on record: Mus musculus; assay: Uptake of [111In]-labeled compound in heart at 2 hr pi in the absence of […]; in short: as §3
Mus musculus [27] = species on record: Mus musculus; assay: Uptake of [111In]-labeled compound in heart at 2 hr pi in the presence of […]; in short: as §3
Mus musculus [28] = species on record: Mus musculus; assay: Uptake of [111In]-labeled compound in kidney at 2 hr pi in the absence of […]; in short: as §3
Mus musculus [29] = species on record: Mus musculus; assay: Uptake of [111In]-labeled compound in liver at 2 hr pi in the presence of […]; in short: as §3
Mus musculus [30] = species on record: Mus musculus; assay: Uptake of [111In]-labeled compound in lung at 2 hr pi in the absence of […]; in short: as §3
Mus musculus [31] = species on record: Mus musculus; assay: Uptake of [111In]-labeled compound in muscle at 2 hr pi in the absence of […]; details: Muscle tissue; in short: as §3
Mus musculus [32] = species on record: Mus musculus; assay: Uptake of [111In]-labeled compound in muscle at 2 h pi in the presence of […]; details: Muscle tissue; in short: as §3
Mus musculus [33] = species on record: Mus musculus; assay: Uptake of [111In]-labeled compound in spleen at 2 hr pi in the absence of 10 mg NDP; in short: as §3
Mus musculus [34] = species on record: Mus musculus; assay: Uptake of [111In]-labeled compound in tumor at 2 hr pi in the absence of […]; in short: as §3

| Substance | ID/g (Mus musculus [1]) [%] | ID/g (Mus musculus [2]) [%] | ID/g (Mus musculus [3]) [%] | ID/g (Mus musculus [4]) [%] | ID/g (Mus musculus [5]) [%] | ID/g (Mus musculus [6]) [%] | ID/g (Mus musculus [7]) [%] | ID/g (Mus musculus [8]) [%] | ID/g (Mus musculus [9]) [%] | ID/g (Mus musculus [10]) [%] | ID/g (Mus musculus [11]) [%] | ID/g (Mus musculus [12]) [%] | ID/g (Mus musculus [13]) [%] | Uptake ratio (Mus musculus [14]) | Uptake ratio (Mus musculus [15]) | Uptake ratio (Mus musculus [16]) | Uptake ratio (Mus musculus [17]) | Uptake ratio (Mus musculus [18]) | Uptake ratio (Mus musculus [19]) | Uptake ratio (Mus musculus [20]) | other results |
| --- | --- | --- | --- | --- | --- | --- | --- | --- | --- | --- | --- | --- | --- | --- | --- | --- | --- | --- | --- | --- | --- |
| Ac-Lys(DOTA)-ReCCEHdFRWCKPV-NH2 | 0.48 | 0.51 | 0.19 | 7.15 | 1.99 | 0.09 | 0.072 | 0.082 | 0.029 | 0.24 | 0.28 | 1.51 | 0.42 | 175 | 67.2 | 0.46 | 12.7 | 20.8 | 48.4 | 468 | Uptake ratio (Mus musculus [21]): 13.3; Uptake ratio (Mus musculus [22]): 0.27; Uptake ratio (Mus musculus [23]): 10.7 |
| DOTA-ReCCEHdFRWCKPV-NH2 | 0.62 | 0.59 | 0.22 | 10.4 | 1.57 | 0.065 | 0.01 | 0.034 | 0.12 | 0.23 | 0.16 | 1.7 | 0.42 | 196 | 601 | 1.3 | 32.7 | 49.4 | 100 | 319 | Uptake ratio (Mus musculus [21]): 173; Uptake ratio (Mus musculus [22]): 0.88; Uptake ratio (Mus musculus [23]): 18.4 |
| DOTA-ReCCEHdFRWCKPV-OH | 0.39 | 0.4 | 0.15 | 10.4 | 1.56 | 0.11 | 0.1 | 0.056 | 0.12 | 0.15 | 0.17 | 1.21 | 0.39 | 143 | 22.4 | 1.1 | 18.5 | 69.1 | 92 | 174 | Uptake ratio (Mus musculus [21]): 26.8; Uptake ratio (Mus musculus [22]): 0.43; Uptake ratio (Mus musculus [23]): 23.1 |
| DOTA-ReCCEHdFRWCKPVD-OH | 0.27 | 0.29 | 0.16 | 8.96 | 1.33 | 0.05 | 0.018 | 0.051 | 0.054 | 0.16 | 0.19 | 1.16 | 0.25 | 224 | 65.5 | 1.1 | 12.9 | 46.8 | 104 | 102 | Uptake ratio (Mus musculus [21]): 27.3; Uptake ratio (Mus musculus [22]): 0.4; Uptake ratio (Mus musculus [23]): 20.7 |
| DOTA-ReCCEHdFRWCRPV-NH2 | 0.41 | 0.78 | 0.27 | 16.6 | 1.7 | 0.21 | 0.06 | 0.085 | 0.054 | 0.38 | 0.32 | 1.66 | 0.39 | 93.7 | 95 | 2 | 25.6 | 60.2 | 122 | 2100 | ID/g (Mus musculus [24]): 0.21%; ID/g (Mus musculus [25]): 0.27%; ID/g (Mus musculus [26]): 0.07%; ID/g (Mus musculus [27]): 0.33%; ID/g (Mus musculus [28]): 8.72%; ID/g (Mus musculus [29]): 1.61%; ID/g (Mus musculus [30]): 0.3%; ID/g (Mus musculus [31]): 0.03%; ID/g (Mus musculus [32]): 0.18%; ID/g (Mus musculus [33]): 0.27%; ID/g (Mus musculus [34]): 17.3%; Uptake ratio (Mus musculus [21]): 42.2; Uptake ratio (Mus musculus [22]): 1.5; Uptake ratio (Mus musculus [23]): 25.2 |
